Experimental data: ChEMBL document CHEMBL1131381, “Design and synthesis of potent, selective inhibitors of endothelin-converting enzyme” (J Med Chem, 1998)

Experiments:
[1] = Ratio of inhibitory activities against endothelin converting enzyme-1(ECE-1) and neutral endopeptidase (NEP).
[2] = molecular target: T1, Endothelin-converting enzyme 1 (Homo sapiens, UniProt P42892); assay: Inhibitory activity was assessed on CHO cells expressing recombinant human Endothelin-converting enzyme 1 (ECE-1).; assay type: cell-based
T1 sequence (P42892 whole entry): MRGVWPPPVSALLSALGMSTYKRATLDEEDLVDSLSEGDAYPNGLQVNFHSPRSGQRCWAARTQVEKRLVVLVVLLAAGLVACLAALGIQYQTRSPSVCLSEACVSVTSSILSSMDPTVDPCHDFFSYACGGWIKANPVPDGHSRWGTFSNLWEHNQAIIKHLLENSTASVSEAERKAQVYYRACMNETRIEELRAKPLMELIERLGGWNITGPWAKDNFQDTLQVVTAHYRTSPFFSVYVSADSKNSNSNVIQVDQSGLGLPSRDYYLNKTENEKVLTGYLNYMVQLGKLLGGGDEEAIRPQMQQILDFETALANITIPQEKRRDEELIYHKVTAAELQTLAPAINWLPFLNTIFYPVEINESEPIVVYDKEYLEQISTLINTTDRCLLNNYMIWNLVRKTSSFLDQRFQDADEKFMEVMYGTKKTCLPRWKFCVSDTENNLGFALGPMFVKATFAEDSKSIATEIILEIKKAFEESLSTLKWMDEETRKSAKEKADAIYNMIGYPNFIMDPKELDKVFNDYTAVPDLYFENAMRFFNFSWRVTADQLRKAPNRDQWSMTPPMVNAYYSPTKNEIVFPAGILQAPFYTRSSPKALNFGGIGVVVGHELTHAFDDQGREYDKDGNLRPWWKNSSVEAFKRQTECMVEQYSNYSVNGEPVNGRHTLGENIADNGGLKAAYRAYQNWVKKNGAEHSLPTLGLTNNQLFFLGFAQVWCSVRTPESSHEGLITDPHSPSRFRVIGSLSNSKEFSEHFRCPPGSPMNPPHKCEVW
Method in brief: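 Membrane preparation (10 µg protein) from CHO cells expressing human ECE-1 was preincubated with compound for 20 min at room temperature in 50 mM Tes pH 7.0 with 0.005% Triton X-100. Human big ET-1 was added to a final 0.2 µM for 2 h at 37 °C. ET-1 formed was measured by [¹²⁵I]ET-1 radioimmunoassay.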

[3] = molecular target: Neprilysin (Homo sapiens, UniProt P08473); assay: Inhibitory activity against neutral endopeptidase (NEP).
Sequence of Neprilysin (P08473 whole entry): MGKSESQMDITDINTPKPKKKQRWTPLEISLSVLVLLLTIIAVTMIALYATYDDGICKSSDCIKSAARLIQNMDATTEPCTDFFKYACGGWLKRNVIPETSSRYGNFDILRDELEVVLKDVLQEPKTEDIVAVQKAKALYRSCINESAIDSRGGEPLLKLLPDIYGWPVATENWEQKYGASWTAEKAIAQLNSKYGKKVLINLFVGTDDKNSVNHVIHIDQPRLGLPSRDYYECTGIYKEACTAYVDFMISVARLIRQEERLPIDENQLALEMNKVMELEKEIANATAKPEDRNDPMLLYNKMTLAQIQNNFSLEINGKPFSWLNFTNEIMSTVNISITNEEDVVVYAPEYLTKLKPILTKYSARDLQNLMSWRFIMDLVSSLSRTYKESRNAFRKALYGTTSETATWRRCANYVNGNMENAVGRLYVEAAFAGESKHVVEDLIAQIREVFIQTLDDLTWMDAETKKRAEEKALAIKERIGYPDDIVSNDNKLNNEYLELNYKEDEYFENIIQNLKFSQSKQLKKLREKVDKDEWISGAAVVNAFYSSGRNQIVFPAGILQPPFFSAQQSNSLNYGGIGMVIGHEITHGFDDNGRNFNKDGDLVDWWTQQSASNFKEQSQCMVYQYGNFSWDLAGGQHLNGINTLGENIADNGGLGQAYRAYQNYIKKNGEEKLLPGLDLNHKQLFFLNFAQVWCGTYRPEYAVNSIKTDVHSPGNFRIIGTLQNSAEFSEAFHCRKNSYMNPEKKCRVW

[4] = molecular target: T2, Endothelin-converting enzyme 1 (Homo sapiens) (UniProt P42892); assay: Inhibitory activity (1 uM) was assessed on CHO cells expressing in recombinant human Endothelin-converting enzyme 1 (ECE-1); assay type: cell-based
T2 sequence (whole entry): T1 sequence (P42892 whole entry)

[5] = molecular target: T3, Neprilysin (Rattus norvegicus) (UniProt P07861); assay: Inhibitory activity (10 uM) against rat neutral endopeptidase (NEP)
T3 sequence (whole entry): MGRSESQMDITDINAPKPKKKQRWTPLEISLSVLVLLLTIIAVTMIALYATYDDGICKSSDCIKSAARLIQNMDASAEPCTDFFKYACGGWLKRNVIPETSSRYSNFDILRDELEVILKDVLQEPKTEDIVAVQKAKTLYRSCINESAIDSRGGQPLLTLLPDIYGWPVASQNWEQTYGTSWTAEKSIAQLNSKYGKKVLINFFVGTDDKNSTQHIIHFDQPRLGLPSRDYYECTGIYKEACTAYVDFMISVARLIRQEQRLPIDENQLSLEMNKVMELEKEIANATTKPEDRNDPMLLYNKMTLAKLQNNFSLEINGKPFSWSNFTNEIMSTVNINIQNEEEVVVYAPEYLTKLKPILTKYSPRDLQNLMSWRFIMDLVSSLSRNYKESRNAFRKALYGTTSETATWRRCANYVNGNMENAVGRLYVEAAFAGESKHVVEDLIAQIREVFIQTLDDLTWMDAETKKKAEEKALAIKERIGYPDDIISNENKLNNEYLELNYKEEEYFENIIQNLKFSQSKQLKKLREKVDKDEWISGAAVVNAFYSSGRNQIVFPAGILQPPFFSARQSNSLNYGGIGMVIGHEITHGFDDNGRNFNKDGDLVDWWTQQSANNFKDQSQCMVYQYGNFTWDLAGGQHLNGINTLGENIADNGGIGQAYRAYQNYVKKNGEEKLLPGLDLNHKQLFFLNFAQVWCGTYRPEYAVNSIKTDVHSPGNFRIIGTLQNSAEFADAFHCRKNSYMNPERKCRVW

[6] = molecular target: T2, Endothelin-converting enzyme 1 (Homo sapiens); assay: Inhibitory activity (1 uM) was assessed on CHO cells expressing in recombinant human Endothelin-converting enzyme 1 (ECE-1)

Compound	Selectivity [1]	IC50 [2]	IC50 [3]	inhibition [4]	inhibition [5]	inhibition [6]
CC(C)CCNC(=O)[C@H](CC#Cc1ccc(F)cc1F)NCP(=O)(O)O	164	140 nM	23000 nM			
O=C(O)[C@H](CC#Cc1ccccc1F)NC(=O)[C@H](CC#Cc1ccccc1F)NCP(=O)(O)O	225	28 nM	6300 nM			
O=P(O)(O)CN[C@@H](CC#Cc1ccccc1F)c1nnn[nH]1	0.1	150 nM	14 nM			
O=C(NCCCCc1ccccc1)[C@H](CC#Cc1ccccc1F)NCP(=O)(O)O				0%		
O=C(NCCc1ccccc1)[C@H](CC#Cc1ccc(F)cc1F)NCP(=O)(O)O		110 nM				
CC(C)C[C@H](NC(=O)[C@H](CC#Cc1ccc(F)cc1F)NCP(=O)(O)O)C(=O)O	131	51 nM	6700 nM			
O=C(NCCc1c[nH]c2ccccc12)[C@H](CC#Cc1ccccc1F)NCP(=O)(O)O	132	76 nM	10000 nM			
O=C(O)[C@H](CC#Cc1ccc(F)cc1F)NCP(=O)(O)O	153	170 nM	26000 nM			
CN(CCc1ccccc1)C(=O)[C@H](CC#Cc1ccccc1F)NCP(=O)(O)O				3%		
COc1ccccc1C#CC[C@H](NCP(=O)(O)O)c1nn[nH]n1				0%		
COc1ccc(CCNC(=O)[C@H](CC#Cc2ccc(F)cc2F)NCP(=O)(O)O)cc1OC		160 nM			21%	
CC(C)C[C@H](NC(=O)[C@H](CC#Cc1ccccc1F)NCP(=O)(O)O)C(=O)O		120 nM				
O=C(O)[C@H](CC1CCCCC1)NC(=O)[C@H](CC#Cc1ccc(F)cc1F)NCP(=O)(O)O	148	14 nM	2070 nM			
O=C(NCCc1ccccn1)[C@H](CC#Cc1ccc(F)cc1F)NCP(=O)(O)O	32	310 nM	10000 nM			
O=C(NCCc1ccc(-c2ccccc2)cc1)[C@H](CC#Cc1ccccc1F)NCP(=O)(O)O	197	33 nM	6500 nM			
O=C(NCCc1ccc2ccccc2c1)[C@H](CC#Cc1ccc(F)cc1F)NCP(=O)(O)O	132	53 nM	7000 nM			
O=C(O)CN1C(=O)[C@@H](NC(=O)[C@H](CC#Cc2ccc(F)cc2F)NCP(=O)(O)O)CCc2ccccc21	9	82 nM	730 nM			
O=C(NCCc1cccc2ccccc12)[C@H](CC#Cc1ccccc1F)NCP(=O)(O)O	82	130 nM	10700 nM			
Cc1ccc(C#CC[C@H](NCP(=O)(O)O)c2nn[nH]n2)cc1				45%		
CC(C)[C@H](NC(=O)[C@H](CC#Cc1ccccc1F)NCP(=O)(O)O)C(=O)O	57	110 nM	6300 nM			
O=C(NCCc1ccc(-c2ccccc2)cc1)[C@H](CC#Cc1ccc(F)cc1F)NCP(=O)(O)O	89	28 nM	2500 nM			
COc1ccccc1C#CC[C@H](NCP(=O)(O)O)C(=O)N[C@@H](CC(C)C)C(=O)O					12%	0%
O=C(NCCc1cccc2ccccc12)[C@H](CC#Cc1ccc(F)cc1F)NCP(=O)(O)O	182	34 nM	6200 nM			

The remaining lines, values ahead:

Selectivity [1]	IC50 [2]	IC50 [3]	inhibition [4]	inhibition [5]	inhibition [6]	Compound
21	56 nM	1200 nM				O=C(O)[C@H](Cc1ccccc1)NC(=O)[C@H](CC#Cc1ccccc1F)NCP(=O)(O)O
220	250 nM	55000 nM				O=C(NCc1ccccc1)[C@H](CC#Cc1ccccc1F)NCP(=O)(O)O
364	110 nM	40000 nM				O=C(NCCc1ccc(Br)cc1)[C@H](CC#Cc1ccccc1F)NCP(=O)(O)O
	400 nM					CC(C)C[C@H](NC(=O)[C@H](CC#Cc1cccc(F)c1)NCP(=O)(O)O)C(=O)O
19	13 nM	250 nM				O=C(O)[C@H](Cc1ccc(-c2ccccc2)cc1)NC(=O)[C@H](CC#Cc1ccccc1F)NCP(=O)(O)O
0.29	17 nM	5 nM				O=P(O)(O)C(CCc1cccc2ccccc12)N[C@@H](Cc1ccc(-c2ccccc2)cc1)c1nnn[nH]1 (some centres not stated)
1.9	510 nM	948 nM				CC(C)C[C@H](NC(=O)[C@H](CC#Cc1ccccc1)NCP(=O)(O)O)C(=O)O
20	43 nM	860 nM				O=C(NCCc1ccc(Br)cc1)[C@H](CC#Cc1ccc(F)cc1F)NCP(=O)(O)O
			8%			O=C(NCCc1ccc(-c2ccccc2)cc1)[C@H](CCCc1ccccc1F)NCP(=O)(O)O
52	25 nM	1300 nM				O=C(O)[C@H](Cc1ccc2ccccc2c1)NC(=O)[C@H](CC#Cc1ccccc1F)NCP(=O)(O)O
46	240 nM	11000 nM				O=C(O)[C@H](CC#Cc1ccccc1F)NCP(=O)(O)O
0.3	590 nM	170 nM				O=P(O)(O)CN[C@@H](CC#Cc1ccccc1)c1nn[nH]n1
18	230 nM	4060 nM				CSCC[C@H](NC(=O)[C@H](CC#Cc1ccccc1F)NCP(=O)(O)O)C(=O)O
83	230 nM	19000 nM				O=C(NCCc1ccccc1)[C@H](CC#Cc1ccccc1F)NCP(=O)(O)O
	150 nM					O=C(NCCCc1ccccc1)[C@H](CC#Cc1ccc(F)cc1F)NCP(=O)(O)O
	4300 nM			38%		CC(C)C[C@H](NC(=O)[C@H](CC#Cc1ccccc1Cl)NCP(=O)(O)O)C(=O)O
725	8 nM	5800 nM				CC(C)C[C@H](NC(=O)[C@H](CC#Cc1ccc(F)cc1F)NCP(=O)(O)O)C(=O)N[C@@H](C)C(=O)O
87	111 nM	9700 nM				O=C(NCCc1c[nH]c2ccccc12)[C@H](CC#Cc1ccc(F)cc1F)NCP(=O)(O)O
